# PvdQ inh: blocks Pseudomonas aeruginosa PvdQ acylase activity; AID 488965; 0.063% of 340,000 active; purified PvdQ acylase, fluorescence plate reader; inhibition, % at 10 µM; in the data active = inhibition above about 30%, passing the limit was not always enough;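 also: 0% = vehicle neutral wells and 100% = reference inhibitor wells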
# HKDC1 inh: blocks human hexokinase HKDC1 activity | AID 493160 | 0.16% of 340,000 active | recombinant HKDC1, G6PDH/diaphorase resazurin coupled fluorescence | inhibition, % at 20 µM;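 active = inhibition above about 35% when tested at 20 µM, limit read from the data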;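 also: plate controls were DMSO wells with enzyme for no effect and DMSO wells lacking enzyme for full effect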
# Target sequence (Q2TB90 whole entry, looked up): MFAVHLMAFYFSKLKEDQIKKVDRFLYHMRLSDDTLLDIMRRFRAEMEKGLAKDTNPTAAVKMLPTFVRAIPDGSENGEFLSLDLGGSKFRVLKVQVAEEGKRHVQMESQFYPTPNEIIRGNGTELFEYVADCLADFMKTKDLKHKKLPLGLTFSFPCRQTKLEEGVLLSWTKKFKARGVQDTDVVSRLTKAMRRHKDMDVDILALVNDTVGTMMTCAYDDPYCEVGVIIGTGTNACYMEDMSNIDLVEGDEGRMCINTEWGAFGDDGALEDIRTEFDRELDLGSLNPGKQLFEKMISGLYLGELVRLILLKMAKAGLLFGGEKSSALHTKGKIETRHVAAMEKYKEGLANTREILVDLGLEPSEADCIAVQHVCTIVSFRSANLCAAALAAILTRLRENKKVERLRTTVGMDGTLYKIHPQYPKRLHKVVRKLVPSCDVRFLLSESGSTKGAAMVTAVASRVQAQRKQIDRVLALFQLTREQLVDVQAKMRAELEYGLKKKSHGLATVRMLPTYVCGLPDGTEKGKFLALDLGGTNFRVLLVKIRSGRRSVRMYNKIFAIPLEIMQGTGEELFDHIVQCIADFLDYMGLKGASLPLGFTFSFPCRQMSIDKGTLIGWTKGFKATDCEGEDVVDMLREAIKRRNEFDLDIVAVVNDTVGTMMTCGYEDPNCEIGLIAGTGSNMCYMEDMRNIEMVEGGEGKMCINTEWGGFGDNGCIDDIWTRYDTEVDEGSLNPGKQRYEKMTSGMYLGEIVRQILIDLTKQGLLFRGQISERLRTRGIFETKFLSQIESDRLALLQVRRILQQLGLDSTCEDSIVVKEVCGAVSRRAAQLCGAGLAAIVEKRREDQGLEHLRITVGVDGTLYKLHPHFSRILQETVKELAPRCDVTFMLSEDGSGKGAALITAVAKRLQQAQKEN
#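 Test system: recombinant HKDC1 (HK5) hexokinase enzyme, produced in-house; Amount: enzyme 5 µg/mL final; Buffer or medium: Tris pH 8.0 buffer with MgCl2, Tween-20, BSA, BME; Reagent: glucose and ATP substrates; Doses: 20 µM test compound, 1% DMSO; Incubation: 90 min reaction incubation at room temperature, dark; Detection: resorufin fluorescence at 613 nm.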
# MIN6 prolif-1: induces beta-cell replication in MIN6 cells. MIN6 cells proliferation, ATPlite luminescence, 48 h; cells starved in 0.2% serum; 100% = growth in 10% serum. proliferation, % at 10 µM. 0.29% of 330,000 active. AID 2380;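 active = compounds whose signal lies at least 3.5 SD above the mean of all wells on their plate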;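 also: 0% = DMSO-treated cells in low-serum medium and 100% = 10% serum control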
# ATG4B inhibitor: blocks human ATG4B protease cleavage of LC3 substrate. Q9Y4P1. ATG4B cleavage of LC3-PLA2, NBD-HPC fluorescence, 1 h. inhibition, % at 8.33 µM. 0.51% of 340,000 active. AID 504462; in the data active = inhibition above about 40%
# IMP-1 inh: blocks Pseudomonas aeruginosa IMP-1 metallo-beta-lactamase. AID 1556. 0.45% of 290,000 active. purified IMP-1, nitrocefin hydrolysis, epi-absorbance fluorescence. inhibition, % at 5.6 µM;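 active = inhibition above the mean plus 3 SD of all compounds in the same screening run, cut at about 4.5% in these data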;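 also: 0% = IMP-1 with DMSO and 100% = DMSO wells lacking enzyme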
#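 Test system: recombinant IMP-1 enzyme, purified / Medium: HEPES buffer pH 7.1 with ZnSO4 and Brij 35 / Doses: single dose, 5.6 µM / Times: 25 °C, 15 min preincubation, 25 min reaction / Detection: Epi-absorbance via hydrolysed-nitrocefin quenching of white-plate fluorescence, 480/530 nm, EDTA stop / Evaluation: percent inhibition from optical density relative to buffer-blank wells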
# VIM-2 inh: inhibitors of Pseudomonas aeruginosa VIM-2 metallo-beta-lactamase | inhibition, % at 5.6 µM | AID 1527 | 0.89% of 290,000 active | purified VIM-2, nitrocefin hydrolysis, epi-absorbance fluorescence;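 active = inhibition above the mean of all tested compounds plus 3 SD, cutoff set per screening run, cut at about 7.5% in these data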;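 also: red hydrolysis product quenches plate fluorescence so inhibitors raise well fluorescence; 0% = enzyme with DMSO and 100% = DMSO without enzyme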
# MIN6 prolif-2: confirmation of inducers of beta-cell replication in MIN6 cells; shares compounds with MIN6 prolif-1; MIN6 beta-cell proliferation, ATPlite luminescence, 48 h; cells kept in 0.2% serum; scaled between 0.2% and 10% serum; proliferation increase, % at 50 µM; 920 tested, under 10 active; AID 463095;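 active = proliferation increase above 40% at any of the four tested concentrations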
# Numbers without * were called inactive; x = no result shown. Sampled rows, rich in hits. Any-hit rate of the full collection: about 2%.
SMILES,PvdQ inh,HKDC1 inh,MIN6 prolif-1,ATG4B inhibitor,IMP-1 inh,VIM-2 inh,MIN6 prolif-2
COC(=O)Oc1ccc(/C=N/NC(=O)CN(c2ccccc2Cl)S(C)(=O)=O)cc1OC,7,-7,-1,-1,-1,-4,x
N#Cc1c(-c2ccc(Cl)cc2)nc2n(c1=O)CCCS2,-9,5,-3,0,-1,-1,x
Cc1cccc(Nc2nc(N)nc(CC(=O)CSc3ccc(Cl)cc3)n2)c1,x,x,x,x,-1,-3,x
CC(C(=O)Nc1ccc(F)c(F)c1F)N(C)CC(=O)Nc1ccccc1Br (stereo not drawn),-8,-5,-1,-6,-2,-4,x
O=[N+]([O-])c1ccc(Oc2cccc(C(F)(F)F)c2)nc1,-1,-2,2,-4,-1,-2,x
CCC(Cc1ccccc1)NC(=O)C1=C(C)C(=O)OC12CCC(C)CC2 (stereo not drawn),-16,-8,7.7*,-13,-3,-3,-3
COc1ccc(C2C3=C(CC(C)(C)CC3=O)Oc3ncn(CCCn4ccnc4)c(=N)c32)cc1 (stereo not drawn),-16,-3,-1,3,-5,-4,x
N/C(=N\c1nc2c(c(=O)[nH]1)CCCC2)Nc1ccc(Oc2ccccc2)cc1,3,-5,-3,14,-1,-3,x
CCN(CC)CCCN1C=C2C(=O)C(C)(OC(=O)CCC(=O)OC)C(=O)C(Br)=C2C=C1c1ccc(OC)cc1 (stereo not drawn),-18,19,-5,3,x,x,x
COc1ccc(Cn2nnnc2CN2CCCCCC2)cc1,-12,-12,0,4,-1,0,x
C=C[C@@]1(C)CC(=O)[C@]2(O)[C@@]3(C)[C@@H](O)CCC(C)(C)[C@@H]3[C@H](O)[C@H](OC(C)=O)[C@@]2(C)O1,2,-5,17*,1,x,x,6
CC1(C)Cc2cccc(OCC(=O)Nc3ccccc3F)c2O1,-13,1,15*,1,x,x,-5
COC(=O)Cc1c(O)ccn(CCc2ccc(OC)c(OC)c2)c1=O,-10,-11,7.2*,6,-2,-1,1
COCCOc1ccc(C(F)(F)F)cc1NC(=O)c1ccccc1F,6,-12,6.7*,-3,-4,-2,0
CCCCCCNC(=O)Nc1ccccc1,16,-2,8.2*,2,-1,-3,-4
O=C(N/N=C/c1ccccc1[N+](=O)[O-])c1ccc(COc2ccccc2-c2ccccc2)cc1,-4,7,0,17,-1,-4,x
CCOc1ccc(S(=O)(=O)N(CC)CC)cc1NC(=O)CSCc1c(C)noc1C,-15,1,11*,-3,x,x,-3
Cc1cccc(C(=O)NNC(=O)c2cccc(C)c2)c1,3,-10,-1,-8,0,-1,x
COc1ccc(N(C(=O)CNC(=O)c2cccs2)C(C(=O)NC2CCCC2)c2ccncc2)cc1 (stereo not drawn),-20,-5,7.3*,-7,-3,-3,0
N#Cc1c(N)nc(Sc2ccc(Cl)cc2)c(C#N)c1-c1ccccc1Cl,6,0,-4,1,-2,0,x
COc1nc(-c2ccncc2)nc2ccccc12,-26,-3,6.2*,-12,-2,1,-5
N#CC(C#N)=C1NC2(CCCCC2)Cc2ccccc21,-8,1,5.2*,-7,-3,-2,6
O=C(Nc1cccc(Cl)c1N1CCCCC1)c1ccc2c(c1)OCCO2,-13,-7,-6,36,-2,-3,x
CCc1ccc(S(=O)(=O)Nc2ccc(Cl)cn2)cc1,14,-5,4.9*,1,0,-1,4
C#Cc1ccc([C@@H]2C=C(C(=O)NCc3ccccc3)O[C@H](OCC)[C@H]2CCCO)cc1,-5,-2,-6,-5,-3,-4,x
SMILES,PvdQ inh,HKDC1 inh,MIN6 prolif-1,ATG4B inhibitor,IMP-1 inh,VIM-2 inh,MIN6 prolif-2
CC1CN(Cc2ccccc2)c2ccccc2NC1=S (stereo not drawn),-7,19,0.0*,11,-3,-5,-6
Cc1sc2nc(C3CC3)nc(N3CCN(S(=O)(=O)c4ccc(F)cc4)CC3)c2c1C,-19,4,-4,14,0,2,x
COc1ccc2c(c1)C(c1ccc(Cl)cc1)NC(=O)C2 (stereo not drawn),3,0,-6,-5,x,x,x
O=C(COc1ccc2c3c(c(=O)oc2c1)CCCC3)N[C@@H](Cc1ccccc1)C(=O)O,9,6,2,-15,-2,0,x
COc1ccc(CS(=O)(=O)CC(C)(O)c2ccccc2Cl)cc1 (stereo not drawn),-17,-2,8.9*,2,-3,-3,-4
COc1ccc(Cn2c(=O)c3[nH]cnc3n(-c3ccccc3C)c2=O)cc1,3,-2,10*,2,-1,-2,8
COc1ccc(COn2c(=O)c(C)[n+]([O-])c3ccccc32)cc1OC,-15,2,5.1*,-18,-2,0,1
O=C(NCc1cccnc1)C1c2ccccc2C(=O)N1Cc1ccccc1 (stereo not drawn),-9,2,-3,0,-2,0,x
COc1ccc(OC)c(NC(=O)CCn2cccc2)c1,-12,-6,7.5*,-10,0,2,-1
C/C(=N\NS(=O)(=O)c1ccc(C)cc1)c1cc2ccccc2oc1=O,-22,13,8.4*,-3,-3,-4,-4
COc1ccc(C(=O)N2CCN(c3nc(C4CC4)nc4sc(C)c(C)c34)CC2)cc1,-9,-1,-4,30,-3,1,x
OCCC1CN(Cc2c(F)cccc2Cl)CCN1C1CCCC1 (stereo not drawn),-9,-2,8.1*,-5,-1,-2,0
COc1ccc(/C=C2\SC(=S)N(CCC(=O)N3CCCCC3)C2=O)cc1,5,-3,-3,-4,-3,-2,x
Cc1ccc(N(CC(=O)NC2CCCC2)C(=O)CCC(=O)Nc2nccs2)c(C)c1,5,-3,21*,-10,-5,-3,-1
Cn1cc(C=O)c2cc(F)ccc21,-15,-30,-2,-5,1,1,x
O=C(COc1ccc2ccc(=O)oc2c1)NCCCn1ccnc1,-15,0,1,-7,-1,1,x
Cc1nc(NC(=O)c2ccc(Br)o2)ccc1Br,5,-1,11*,2,0,1,-1
CCOC(=O)c1c(C)n(CCNC(C)=O)c2ccc(O)cc12,-8,-8,-1,10,-3,0,x
O/N=C/c1cn(-c2ccccc2)nn1,-18,4,7.6*,4,-3,-2,2

# Source: PubChem BioAssay
